Laboratory results from ChEMBL document CHEMBL1687738, “Effect of Candida glabrata FKS1 and FKS2 mutations on echinocandin sensitivity and kinetics of 1,3-beta-D-glucan synthase: implication for the existing susceptibility breakpoint” (Antimicrob Agents Chemother, 2009).
In brackets after ≈: the same amount, converted by molar mass. Starred links: 1 amine or outer side, 2 acyl side, 3 side chain; linkers in the order of their positions; H or OH if unused. Positions of bridges follow the written chain, without caps; N, C: chain ends. Non-standard residues stand in square brackets, D forms with d. Residues, ends and D or L forms follow the SMILES beside them. *: point of attachment. pTerphenylCO(4''-OnC5H11) = CCCCCOc1ccc(-c2ccc(-c3ccc(C(=O)*)cc3)cc2)cc1; Orn(4R-OH,5R-OH) = O=C([C@H](C[C@@H](O)[C@@H](O)N[*:3])N[*:1])[*:2]; hTyr(3S-OH,4S-OH) = N[C@H](C(=O)O)[C@H](O)[C@@H](O)c1ccc(O)cc1; Pro(3S-OH,4S-Me) = C[C@H]1CN[C@H](C(=O)O)[C@H]1O; Hyp = O=C(O)[C@@H]1C[C@@H](O)CN1

Columns and labels:
[1] = tested on: Nakaseomyces glabratus; experiment: Antifungal activity against Candida glabrata isolate 51916 expressing wild type Fks1p and Fks2p P667T mutant by CLSI method; type: functional
Method in brief: (§1)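 Broth microdilution MIC per CLSI M27-A3 in RPMI 1640 medium without serum. Caspofungin and micafungin stocks in sterile water; anidulafungin stock in 100% DMSO; stocks kept at −86°C.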

[2] = tested on: Nakaseomyces glabratus; experiment: Antifungal activity against Candida glabrata isolate 51916 expressing wild type Fks1p and Fks2p P667T mutant by CLSI method in presence of 50% human serum; type: functional
Method in brief: (§2)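 Broth microdilution MIC per CLSI M27-A3 in RPMI 1640 supplemented with 50% serum. Caspofungin and micafungin stocks in sterile water; anidulafungin stock in 100% DMSO; stocks kept at −86°C.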

[3] = tested on: Nakaseomyces glabratus; experiment: Antifungal activity against Candida glabrata isolate 42997 expressing Fks1p F625S mutant and wild type Fks2p by CLSI method; type: functional; method in brief: as §1
[4] = tested on: Nakaseomyces glabratus; experiment: Antifungal activity against Candida glabrata isolate 31498 expressing wild type Fks1p and Fks2p F659 deletion mutant by CLSI method; type: functional; method in brief: as §1
[5] = tested on: Nakaseomyces glabratus; experiment: Antifungal activity against Candida glabrata isolate 42031 expressing wild type Fks1p and Fks2p D666E mutant by CLSI method in presence of 50% human serum; type: functional; method in brief: as §2
[6] = Inhibition of Candida glabrata ATCC 90030 wild type 1,3-beta-D-glucan synthase; set-up: species or system Nakaseomyces glabratus
Method in brief: (§3)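 Cells grown in YPD broth at 35°C with vigorous shaking to early stationary phase. Membrane protein extracted and glucan synthase partially purified by product entrapment. Filtration polymerization assay measured [3H]glucose incorporation into product, started by adding enzyme. Echinocandin serial dilutions spanned 0.01–10,000 ng/ml, with 1% DMSO controls for anidulafungin. IC50 from variable-slope sigmoidal fit.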

[7] = tested on: Nakaseomyces glabratus; experiment: Antifungal activity against Candida glabrata isolate 31498 expressing wild type Fks1p and Fks2p F659 deletion mutant by CLSI method in presence of 50% human serum; type: functional; method in brief: as §2
[8] = tested on: Nakaseomyces glabratus; experiment: Antifungal activity against Candida glabrata isolate 41026 expressing wild type Fks1p and Fks2p F659S mutant by CLSI method; type: functional; method in brief: as §1
[9] = tested on: Nakaseomyces glabratus; experiment: Antifungal activity against Candida glabrata ATCC 90030 expressing wild type Fks1p and Fks2p by CLSI method in presence of 50% human serum; type: functional; method in brief: as §2
[10] = tested on: Nakaseomyces glabratus; experiment: Antifungal activity against Candida glabrata isolate 41400 expressing wild type Fks1p and Fks2p D666G mutant by CLSI method; type: functional; method in brief: as §1
[11] = tested on: Nakaseomyces glabratus; experiment: Antifungal activity against Candida glabrata isolate 234 expressing wild type Fks1p and Fks2p F659V mutant by CLSI method in presence of 50% human serum; type: functional; method in brief: as §2
[12] = molecular target: 1,3-beta-glucan synthase (Candida glabrata, UniProt F5BCZ9, P667T); experiment: Inhibition of Candida glabrata isolate 51916 1,3-beta-D-glucan synthase wild type Fks1p/Fks2p P667T mutant; set-up: species or system Nakaseomyces glabratus; method in brief: as §3
[13] = molecular target: 1,3-beta-glucan synthase component FKS1 (Candida glabrata, UniProt E2GKZ4, S629P); experiment: Inhibition of Candida glabrata isolate 5847 1,3-beta-D-glucan synthase Fks1p S629P mutant/wild type Fks2p; set-up: species or system Nakaseomyces glabratus; method in brief: as §3
[14] = molecular target: 1,3-beta-glucan synthase (Candida glabrata, UniProt F5BCZ9, F659S); experiment: Inhibition of Candida glabrata isolate 41026 1,3-beta-D-glucan synthase wild type Fks1p/Fks2p F659S mutant; set-up: species or system Nakaseomyces glabratus; method in brief: as §3
1,3-beta-glucan synthase (Candida glabrata, UniProt F5BCZ9, F659S), sequence (F5BCZ9 entry or part of it F659S): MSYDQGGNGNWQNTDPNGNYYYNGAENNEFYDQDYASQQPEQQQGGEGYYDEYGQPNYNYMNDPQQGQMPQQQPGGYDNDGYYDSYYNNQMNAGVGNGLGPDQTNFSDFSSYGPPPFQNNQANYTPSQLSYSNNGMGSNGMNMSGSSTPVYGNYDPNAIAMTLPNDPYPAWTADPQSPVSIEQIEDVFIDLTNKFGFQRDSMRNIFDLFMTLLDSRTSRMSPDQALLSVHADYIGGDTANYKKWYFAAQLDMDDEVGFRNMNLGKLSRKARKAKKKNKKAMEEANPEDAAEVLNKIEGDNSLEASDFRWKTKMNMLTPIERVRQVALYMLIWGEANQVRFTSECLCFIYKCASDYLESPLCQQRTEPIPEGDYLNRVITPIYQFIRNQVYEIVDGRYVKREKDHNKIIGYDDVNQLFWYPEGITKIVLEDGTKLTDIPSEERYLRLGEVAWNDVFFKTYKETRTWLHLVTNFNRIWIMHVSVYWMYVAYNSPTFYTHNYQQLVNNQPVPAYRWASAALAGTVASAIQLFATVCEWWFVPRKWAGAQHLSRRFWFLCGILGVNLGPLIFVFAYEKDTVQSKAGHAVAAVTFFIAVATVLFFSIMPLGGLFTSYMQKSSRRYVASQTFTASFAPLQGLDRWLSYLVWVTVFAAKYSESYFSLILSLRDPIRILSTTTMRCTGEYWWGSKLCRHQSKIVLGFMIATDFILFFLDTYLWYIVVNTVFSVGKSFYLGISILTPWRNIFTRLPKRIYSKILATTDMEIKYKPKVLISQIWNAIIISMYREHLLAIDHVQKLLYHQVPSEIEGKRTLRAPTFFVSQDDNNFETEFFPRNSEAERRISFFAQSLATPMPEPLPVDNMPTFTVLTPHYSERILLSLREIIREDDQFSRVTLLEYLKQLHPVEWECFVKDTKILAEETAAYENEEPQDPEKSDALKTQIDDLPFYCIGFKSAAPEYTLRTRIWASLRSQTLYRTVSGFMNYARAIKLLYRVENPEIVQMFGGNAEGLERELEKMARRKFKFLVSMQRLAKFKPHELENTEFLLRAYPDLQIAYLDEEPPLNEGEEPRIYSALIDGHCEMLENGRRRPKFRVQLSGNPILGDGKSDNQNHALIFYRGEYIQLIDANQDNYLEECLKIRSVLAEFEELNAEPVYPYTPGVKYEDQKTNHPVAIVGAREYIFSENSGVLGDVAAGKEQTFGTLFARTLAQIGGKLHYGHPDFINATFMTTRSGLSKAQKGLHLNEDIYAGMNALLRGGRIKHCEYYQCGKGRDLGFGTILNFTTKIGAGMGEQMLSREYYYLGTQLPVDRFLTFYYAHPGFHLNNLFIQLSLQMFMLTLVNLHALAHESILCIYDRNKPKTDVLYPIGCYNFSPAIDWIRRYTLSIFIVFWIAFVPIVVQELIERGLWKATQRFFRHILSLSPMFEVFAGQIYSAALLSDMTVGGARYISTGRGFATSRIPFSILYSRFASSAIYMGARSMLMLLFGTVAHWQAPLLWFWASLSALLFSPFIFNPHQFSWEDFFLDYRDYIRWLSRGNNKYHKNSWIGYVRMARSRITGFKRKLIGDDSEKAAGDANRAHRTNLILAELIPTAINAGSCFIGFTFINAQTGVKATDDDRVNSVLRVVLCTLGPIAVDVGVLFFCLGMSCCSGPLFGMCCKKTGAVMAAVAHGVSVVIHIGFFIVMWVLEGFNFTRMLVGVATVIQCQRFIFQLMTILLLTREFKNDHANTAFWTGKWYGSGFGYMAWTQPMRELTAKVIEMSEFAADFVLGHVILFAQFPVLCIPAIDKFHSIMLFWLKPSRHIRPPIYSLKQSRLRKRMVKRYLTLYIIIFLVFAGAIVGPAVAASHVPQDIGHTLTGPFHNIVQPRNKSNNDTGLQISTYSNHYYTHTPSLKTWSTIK

[15] = tested on: Nakaseomyces glabratus; experiment: Antifungal activity against Candida glabrata isolate 3169 expressing Fks1p D632E mutant and wild type Fks2p by CLSI method; type: functional; method in brief: as §1
[16] = molecular target: 1,3-beta-glucan synthase (Candida glabrata, UniProt F5BCZ9, D666E); experiment: Inhibition of Candida glabrata isolate 42031 1,3-beta-D-glucan synthase wild type Fks1p/Fks2p D666E mutant; set-up: species or system Nakaseomyces glabratus; method in brief: as §3
[17] = tested on: Nakaseomyces glabratus; experiment: Antifungal activity against Candida glabrata isolate 42997 expressing Fks1p F625S mutant and wild type Fks2p by CLSI method in presence of 50% human serum; type: functional; method in brief: as §2
[18] = molecular target: 1,3-beta-glucan synthase (Candida glabrata, UniProt F5BCZ9, F659V); experiment: Inhibition of Candida glabrata isolate 234 1,3-beta-D-glucan synthase wild type Fks1p/Fks2p F659V mutant; set-up: species or system Nakaseomyces glabratus; method in brief: as §3
1,3-beta-glucan synthase (Candida glabrata, UniProt F5BCZ9, F659V), sequence (F5BCZ9 entry or part of it F659V): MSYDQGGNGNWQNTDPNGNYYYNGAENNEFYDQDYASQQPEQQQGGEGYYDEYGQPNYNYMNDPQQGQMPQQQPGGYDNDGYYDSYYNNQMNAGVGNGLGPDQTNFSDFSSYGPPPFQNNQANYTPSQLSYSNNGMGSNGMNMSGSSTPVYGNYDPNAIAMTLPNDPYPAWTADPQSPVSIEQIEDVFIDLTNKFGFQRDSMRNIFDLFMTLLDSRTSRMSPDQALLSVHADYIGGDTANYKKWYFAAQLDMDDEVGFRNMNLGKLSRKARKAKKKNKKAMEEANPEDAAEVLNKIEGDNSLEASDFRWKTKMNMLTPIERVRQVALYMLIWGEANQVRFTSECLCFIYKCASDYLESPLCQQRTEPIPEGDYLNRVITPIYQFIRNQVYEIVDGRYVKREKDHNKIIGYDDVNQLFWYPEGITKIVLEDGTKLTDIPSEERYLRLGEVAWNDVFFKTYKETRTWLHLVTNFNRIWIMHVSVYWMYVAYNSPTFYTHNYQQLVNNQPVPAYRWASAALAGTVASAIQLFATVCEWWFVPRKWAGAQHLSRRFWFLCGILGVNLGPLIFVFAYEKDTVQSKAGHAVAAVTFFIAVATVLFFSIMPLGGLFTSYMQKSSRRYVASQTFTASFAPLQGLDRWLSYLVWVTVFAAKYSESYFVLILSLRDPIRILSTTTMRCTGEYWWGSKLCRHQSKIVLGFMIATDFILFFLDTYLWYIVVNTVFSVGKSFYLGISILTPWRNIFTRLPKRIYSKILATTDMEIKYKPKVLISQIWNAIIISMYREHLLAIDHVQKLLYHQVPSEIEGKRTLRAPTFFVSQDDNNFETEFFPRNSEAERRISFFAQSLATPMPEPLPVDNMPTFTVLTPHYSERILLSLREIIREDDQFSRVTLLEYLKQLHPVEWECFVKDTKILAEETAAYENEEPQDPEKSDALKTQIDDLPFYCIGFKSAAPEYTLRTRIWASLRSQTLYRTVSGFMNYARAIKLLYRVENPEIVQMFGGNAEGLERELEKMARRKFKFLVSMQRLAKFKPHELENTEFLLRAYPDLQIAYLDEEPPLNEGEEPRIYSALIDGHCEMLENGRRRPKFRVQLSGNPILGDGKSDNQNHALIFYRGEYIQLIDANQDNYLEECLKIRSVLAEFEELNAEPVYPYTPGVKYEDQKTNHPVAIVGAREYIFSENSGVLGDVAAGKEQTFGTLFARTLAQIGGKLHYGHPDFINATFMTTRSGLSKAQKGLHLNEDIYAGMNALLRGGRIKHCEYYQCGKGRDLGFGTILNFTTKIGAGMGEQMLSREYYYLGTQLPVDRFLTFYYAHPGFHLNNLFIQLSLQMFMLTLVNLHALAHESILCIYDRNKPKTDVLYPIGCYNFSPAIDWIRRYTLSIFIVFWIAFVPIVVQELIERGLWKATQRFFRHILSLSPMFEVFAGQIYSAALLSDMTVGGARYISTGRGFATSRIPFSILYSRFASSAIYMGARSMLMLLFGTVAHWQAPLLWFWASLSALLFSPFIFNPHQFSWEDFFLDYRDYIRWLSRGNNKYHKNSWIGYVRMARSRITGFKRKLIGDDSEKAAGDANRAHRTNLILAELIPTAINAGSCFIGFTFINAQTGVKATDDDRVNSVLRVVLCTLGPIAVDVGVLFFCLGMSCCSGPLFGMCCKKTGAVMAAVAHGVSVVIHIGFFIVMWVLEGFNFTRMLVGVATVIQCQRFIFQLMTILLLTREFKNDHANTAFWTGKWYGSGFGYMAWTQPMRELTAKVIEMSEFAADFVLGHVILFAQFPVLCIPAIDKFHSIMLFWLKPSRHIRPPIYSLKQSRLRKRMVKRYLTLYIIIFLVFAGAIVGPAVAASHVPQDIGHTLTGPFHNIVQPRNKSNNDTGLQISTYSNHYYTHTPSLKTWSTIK

[19] = molecular target: 1,3-beta-glucan synthase component FKS1 (Candida glabrata, UniProt E2GKZ4, D632G); experiment: Inhibition of Candida glabrata isolate 21900 1,3-beta-D-glucan synthase Fks1p D632G mutant/wild type Fks2p; set-up: species or system Nakaseomyces glabratus; method in brief: as §3
[20] = Inhibition of Candida glabrata isolate 31498 1,3-beta-D-glucan synthase wild type Fks1p/Fks2p F659 deletion mutant; set-up: species or system Nakaseomyces glabratus; method in brief: as §3
[21] = tested on: Nakaseomyces glabratus; experiment: Antifungal activity against Candida glabrata isolate 41026 expressing wild type Fks1p and Fks2p F659S mutant by CLSI method in presence of 50% human serum; type: functional; method in brief: as §2
[22] = tested on: Nakaseomyces glabratus; experiment: Antifungal activity against Candida glabrata isolate 5847 expressing Fks1p S629P mutant and wild type Fks2p by CLSI method; type: functional; method in brief: as §1
[23] = tested on: Nakaseomyces glabratus; experiment: Antifungal activity against Candida glabrata isolate 3168 expressing wild type Fks1p and Fks2p by CLSI method; type: functional; method in brief: as §1
[24] = tested on: Nakaseomyces glabratus; experiment: Antifungal activity against Candida glabrata isolate 42971 expressing Fks1p D632Y mutant and Fks2p R1377STOP mutant by CLSI method; type: functional; method in brief: as §1
[25] = tested on: Nakaseomyces glabratus; experiment: Antifungal activity against Candida glabrata isolate 218 expressing wild type Fks1p and Fks2p by CLSI method in presence of 50% human serum; type: functional; method in brief: as §2
[26] = tested on: Nakaseomyces glabratus; experiment: Antifungal activity against Candida glabrata isolate 41400 expressing wild type Fks1p and Fks2p D666G mutant by CLSI method in presence of 50% human serum; type: functional; method in brief: as §2
[27] = tested on: Nakaseomyces glabratus; experiment: Antifungal activity against Candida glabrata isolate 5416 expressing wild type Fks1p and Fks2p W1375L mutant by CLSI method in presence of 50% human serum; type: functional; method in brief: as §2
[28] = tested on: Nakaseomyces glabratus; experiment: Antifungal activity against Candida glabrata isolate 3830 expressing wild type Fks1p and Fks2p S663P mutant by CLSI method; type: functional; method in brief: as §1
[29] = tested on: Nakaseomyces glabratus; experiment: Antifungal activity against Candida glabrata isolate 21900 expressing Fks1p D632G mutant and wild type Fks2p by CLSI method in presence of 50% human serum; type: functional; method in brief: as §2
[30] = Inhibition of Candida glabrata isolate 42971 1,3-beta-D-glucan synthase Fks1p D632Y mutant/Fks2p R1377STOP mutant; set-up: species or system Nakaseomyces glabratus; method in brief: as §3
[31] = tested on: Nakaseomyces glabratus; experiment: Antifungal activity against Candida glabrata isolate 42971 expressing Fks1p D632Y mutant and Fks2p R1377STOP mutant by CLSI method in presence of 50% human serum; type: functional; method in brief: as §2
[32] = Inhibition of Candida glabrata isolate 218 wild type 1,3-beta-D-glucan synthase; set-up: species or system Nakaseomyces glabratus; method in brief: as §3
[33] = molecular target: 1,3-beta-glucan synthase (Candida glabrata, UniProt F5BCZ9, W1375L); experiment: Inhibition of Candida glabrata isolate 5416 1,3-beta-D-glucan synthase wild type Fks1p/Fks2p W1375L mutant; set-up: species or system Nakaseomyces glabratus; method in brief: as §3
[34] = tested on: Nakaseomyces glabratus; experiment: Antifungal activity against Candida glabrata isolate 42031 expressing wild type Fks1p and Fks2p D666E mutant by CLSI method; type: functional; method in brief: as §1
[35] = tested on: Nakaseomyces glabratus; experiment: Antifungal activity against Candida glabrata isolate 21900 expressing Fks1p D632G mutant and wild type Fks2p by CLSI method; type: functional

SMILES	MIC [1] [µg/mL]	MIC [2] [µg/mL]	MIC [3] [µg/mL]	MIC [4] [µg/mL]	MIC [5] [µg/mL]	IC50 [6] [µg/mL]	MIC [7] [µg/mL]	MIC [8] [µg/mL]	MIC [9] [µg/mL]	MIC [10] [µg/mL]	MIC [11] [µg/mL]	IC50 [12] [nM]	IC50 [13] [nM]	IC50 [14] [nM]	MIC [15] [µg/mL]	IC50 [16] [nM]	MIC [17] [µg/mL]	IC50 [18] [nM]	IC50 [19] [nM]	IC50 [20] [µg/mL]	further results
CC[C@H](C)C[C@H](C)CCCCCCCCC(=O)N[C@H]1C[C@@H](O)[C@@H](NCCN)NC(=O)[C@@H]2[C@@H](O)CCN2C(=O)[C@H]([C@H](O)CCN)NC(=O)[C@H]([C@H](O)[C@@H](O)c2ccc(O)cc2)NC(=O)[C@@H]2C[C@@H](O)CN2C(=O)[C@H]([C@@H](C)O)NC1=O [CASPOFUNGIN]	2 (≈ 1.83 µM)	8	8 (≈ 7.32 µM)	2 (≈ 1.83 µM)	8	0.00192 (≈ 0.00176 µM)	8	16 (≈ 14.6 µM)	0.12	4 (≈ 3.66 µM)	8	152	4560	973	2.52 (≈ 2.3 µM)	236	8	105	692	0.1172 (≈ 0.107 µM)	MIC [21]: 16 µg/mL; MIC [22]: 8 µg/mL (≈ 7.32 µM); MIC [23]: 0.06 µg/mL (≈ 0.0549 µM); MIC [24]: 8 µg/mL (≈ 7.32 µM); MIC [25]: 0.25 µg/mL; MIC [26]: 8 µg/mL; MIC [27]: 8 µg/mL; MIC [28]: 16 µg/mL (≈ 14.6 µM); MIC [29]: 16 µg/mL; IC50 [30]: 5.2485 µg/mL (≈ 4.8 µM); MIC [31]: 8 µg/mL; IC50 [32]: 0.00311 µg/mL (≈ 0.00284 µM); IC50 [33]: 556 nM; MIC [34]: 4 µg/mL (≈ 3.66 µM); MIC [35]: 4 µg/mL (≈ 3.66 µM)
CCCCCOc1ccc(-c2ccc(-c3ccc(C(=O)N[C@H]4C[C@@H](O)[C@@H](O)NC(=O)[C@@H]5[C@@H](O)[C@@H](C)CN5C(=O)[C@H]([C@@H](C)O)NC(=O)[C@H]([C@H](O)[C@@H](O)c5ccc(O)cc5)NC(=O)[C@@H]5C[C@@H](O)CN5C(=O)[C@H]([C@@H](C)O)NC4=O)cc3)cc2)cc1 [ANIDULAFUNGIN] ({pTerphenylCO(4''-OnC5H11)}-[Orn(4R-OH,5R-OH)]T[Hyp][hTyr(3S-OH,4S-OH)]T[Pro(3S-OH,4S-Me)]; lactam 1-C)	1.59 (≈ 1.39 µM)	8	2 (≈ 1.75 µM)	2 (≈ 1.75 µM)	4	0.00191 (≈ 0.00168 µM)	8	4 (≈ 3.51 µM)	0.5	2 (≈ 1.75 µM)	8	87.3	3380	753	2 (≈ 1.75 µM)	112	8	75.9	89.3	0.16 (≈ 0.14 µM)	MIC [21]: 16 µg/mL; MIC [22]: 4 µg/mL (≈ 3.51 µM); MIC [23]: 0.03 µg/mL (≈ 0.0263 µM); MIC [24]: 4 µg/mL (≈ 3.51 µM); MIC [25]: 0.5 µg/mL; MIC [26]: 8 µg/mL; MIC [27]: 4 µg/mL; MIC [28]: 1 µg/mL (≈ 0.877 µM); MIC [29]: 8 µg/mL; IC50 [30]: 2.5435 µg/mL (≈ 2.23 µM); MIC [31]: 8 µg/mL; IC50 [32]: 0.00125 µg/mL (≈ 0.0011 µM); IC50 [33]: 74.7 nM; MIC [34]: 1 µg/mL (≈ 0.877 µM); MIC [35]: 1 µg/mL (≈ 0.877 µM)
